The source made the active and inactive calls. No cut-off for these calls is given here.
Experiments:
[1] = molecular target: T1, 5-hydroxytryptamine receptor 1A (Homo sapiens, UniProt P08908); assay: Displacement of [3H]8-OH-DPAT from human 5HT1A receptor expressed in EBNA gene-positive HEK293 cells after 120 mins; format: cell-based
T1 sequence (P08908 whole entry): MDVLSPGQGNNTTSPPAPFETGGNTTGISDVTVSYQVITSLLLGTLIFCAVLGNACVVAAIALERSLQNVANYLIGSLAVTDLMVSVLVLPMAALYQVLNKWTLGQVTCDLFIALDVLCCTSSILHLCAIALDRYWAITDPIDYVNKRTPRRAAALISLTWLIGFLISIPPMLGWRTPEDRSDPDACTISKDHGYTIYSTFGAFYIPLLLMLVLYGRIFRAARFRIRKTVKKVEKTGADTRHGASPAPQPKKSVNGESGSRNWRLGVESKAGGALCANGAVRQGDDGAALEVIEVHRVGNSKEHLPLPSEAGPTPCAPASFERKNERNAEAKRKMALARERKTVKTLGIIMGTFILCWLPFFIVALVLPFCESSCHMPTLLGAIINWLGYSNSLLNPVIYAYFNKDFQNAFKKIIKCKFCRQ
In short: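 Radioligand competition binding with [3H]-8-hydroxy-DPAT on membranes from transfected HEK-293 EBNA cells expressing h5-HT1AR. Buffer was 50 mM Tris-HCl, 0.5 mM MgSO4, pH 7.4. Ki was obtained from IC50 by the Cheng-Prusoff equation. Values are means ± SEM of 2–4 independent experiments, each run in triplicate.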

[2] = molecular target: 5-hydroxytryptamine receptor 2A (Homo sapiens) (UniProt P28223); assay: Binding affinity to human 5HT2A receptor at 1 uM by radioligand displacement assay
5-hydroxytryptamine receptor 2A (Homo sapiens), sequence (P28223 whole entry): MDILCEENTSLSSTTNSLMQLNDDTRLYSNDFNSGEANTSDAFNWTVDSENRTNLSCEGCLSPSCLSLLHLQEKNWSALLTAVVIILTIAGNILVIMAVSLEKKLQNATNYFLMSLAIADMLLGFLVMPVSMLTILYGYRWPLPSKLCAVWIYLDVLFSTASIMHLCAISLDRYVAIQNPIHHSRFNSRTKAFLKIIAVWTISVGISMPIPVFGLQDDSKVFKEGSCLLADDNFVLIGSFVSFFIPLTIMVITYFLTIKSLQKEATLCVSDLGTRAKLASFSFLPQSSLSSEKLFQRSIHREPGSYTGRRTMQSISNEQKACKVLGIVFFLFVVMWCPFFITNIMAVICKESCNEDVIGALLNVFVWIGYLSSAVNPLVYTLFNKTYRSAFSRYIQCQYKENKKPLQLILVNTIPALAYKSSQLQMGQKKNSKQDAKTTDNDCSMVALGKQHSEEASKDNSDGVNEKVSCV
In short: (§1)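 Selectivity screen by radioligand binding at the 5-HT2A, 5-HT4e, 5-HT5a, 5-HT6 and 5-HT7 receptors. Test compound was used at a single concentration of 1 μM. Read-out was percent displacement of the corresponding radioligand.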

[3] = molecular target: T1, 5-hydroxytryptamine receptor 1A; assay: Binding affinity to human 5HT1A receptor expressed in HEK-293 EBNA cell membranes by [3H]-8-hydroxy-DPAT radioligand binding
[4] = molecular target: 5-hydroxytryptamine receptor 5A (Homo sapiens) (UniProt P47898); assay: Binding affinity to human 5HT5A receptor at 1 uM by radioligand displacement assay; in short: as §1
5-hydroxytryptamine receptor 5A (Homo sapiens), sequence (P47898 whole entry): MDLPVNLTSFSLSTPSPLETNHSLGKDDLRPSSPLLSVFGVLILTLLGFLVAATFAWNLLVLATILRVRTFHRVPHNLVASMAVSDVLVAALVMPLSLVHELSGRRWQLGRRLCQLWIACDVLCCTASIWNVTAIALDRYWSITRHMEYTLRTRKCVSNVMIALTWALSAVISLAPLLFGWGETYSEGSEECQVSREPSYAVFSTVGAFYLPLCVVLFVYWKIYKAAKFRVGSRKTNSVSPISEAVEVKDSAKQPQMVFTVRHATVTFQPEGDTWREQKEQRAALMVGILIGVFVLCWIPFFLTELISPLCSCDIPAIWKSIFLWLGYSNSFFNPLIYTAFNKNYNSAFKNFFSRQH

[5] = molecular target: 5-hydroxytryptamine receptor 4 (Homo sapiens) (UniProt Q13639); assay: Binding affinity to human 5-HT4e receptor at 1 uM by radioligand displacement assay; in short: as §1
5-hydroxytryptamine receptor 4 (Homo sapiens), sequence (Q13639 whole entry): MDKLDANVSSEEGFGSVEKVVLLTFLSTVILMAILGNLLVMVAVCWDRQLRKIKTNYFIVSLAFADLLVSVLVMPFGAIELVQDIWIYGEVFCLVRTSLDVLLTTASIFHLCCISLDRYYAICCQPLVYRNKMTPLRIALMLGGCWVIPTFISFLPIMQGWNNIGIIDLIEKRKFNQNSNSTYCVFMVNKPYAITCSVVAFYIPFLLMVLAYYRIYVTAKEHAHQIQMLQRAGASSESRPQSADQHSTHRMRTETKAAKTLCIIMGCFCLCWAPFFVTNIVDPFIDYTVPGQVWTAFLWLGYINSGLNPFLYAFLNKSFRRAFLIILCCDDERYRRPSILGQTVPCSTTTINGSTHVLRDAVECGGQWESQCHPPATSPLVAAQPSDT

[6] = molecular target: 5-hydroxytryptamine receptor 7 (Homo sapiens) (UniProt P34969); assay: Displacement of [3H]LSD from human 5HT7 receptor expressed in HEK293 cells at 1 uM after 120 mins by scintillation counting; format: cell-based; in short: as §1
5-hydroxytryptamine receptor 7 (Homo sapiens), sequence (P34969 whole entry): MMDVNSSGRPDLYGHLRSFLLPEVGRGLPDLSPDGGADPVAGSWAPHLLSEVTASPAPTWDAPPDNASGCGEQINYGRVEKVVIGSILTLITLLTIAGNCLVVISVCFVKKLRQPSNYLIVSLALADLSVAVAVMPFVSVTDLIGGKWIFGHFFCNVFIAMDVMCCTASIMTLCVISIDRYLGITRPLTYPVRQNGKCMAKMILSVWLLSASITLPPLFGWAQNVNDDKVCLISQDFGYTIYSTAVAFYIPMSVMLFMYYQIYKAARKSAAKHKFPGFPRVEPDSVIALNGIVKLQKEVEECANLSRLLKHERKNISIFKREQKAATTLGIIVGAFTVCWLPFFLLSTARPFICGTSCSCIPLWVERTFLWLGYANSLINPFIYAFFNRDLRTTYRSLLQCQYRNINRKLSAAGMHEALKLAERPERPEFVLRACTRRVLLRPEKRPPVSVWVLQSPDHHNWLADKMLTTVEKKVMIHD

[7] = molecular target: 5-hydroxytryptamine receptor 6 (Homo sapiens) (UniProt P50406); assay: Displacement of [3H]LSD from human 5HT6 receptor expressed in HEK293 cells after 120 mins by radioligand displacement assay; format: cell-based; in short: as §1
5-hydroxytryptamine receptor 6 (Homo sapiens), sequence (P50406 whole entry): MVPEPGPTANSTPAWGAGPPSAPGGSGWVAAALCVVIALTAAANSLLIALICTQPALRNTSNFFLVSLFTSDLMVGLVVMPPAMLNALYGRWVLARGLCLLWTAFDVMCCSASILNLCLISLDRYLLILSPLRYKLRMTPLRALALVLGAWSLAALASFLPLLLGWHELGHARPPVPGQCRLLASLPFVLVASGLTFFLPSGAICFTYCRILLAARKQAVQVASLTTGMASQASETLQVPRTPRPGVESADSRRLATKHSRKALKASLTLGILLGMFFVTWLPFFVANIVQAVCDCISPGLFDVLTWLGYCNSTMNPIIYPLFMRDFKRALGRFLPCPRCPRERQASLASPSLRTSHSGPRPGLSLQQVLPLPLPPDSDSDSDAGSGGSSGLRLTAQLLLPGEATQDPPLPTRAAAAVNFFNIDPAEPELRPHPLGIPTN

| SMILES | Ki [1] [nM] | also measured |
| --- | --- | --- |
| CN(C)S(=O)(=O)c1ccc2cccc(N3CCN(CCCCN4C(=O)C5CCCN5C4=O)CC3)c2c1 (stereo not drawn) | 2.4 |  |
| CN(C)c1cccc2c(S(=O)(=O)NCCCCCCCC34CCCN3C(=O)N(CCCCN3CCN(c5cccc6ccccc56)CC3)C4=O)cccc12 (stereo not drawn) | 5 |  |
| COc1ccccc1N1CCN(CCCCN2C(=O)N3CCCC3(CCCCCCCNS(=O)(=O)c3cccc4c(N(C)C)cccc34)C2=O)CC1 (stereo not drawn) | 15 |  |
| CN(C)c1cccc2c(S(=O)(=O)N3CCN(CCCCN4C(=O)C5CCCN5C4=O)CC3)cccc12 (stereo not drawn) | > 1000 |  |
| COc1ccccc1N1CCN(CCCCN2C(=O)N3CCCC3(CCCCNCCCCCNS(=O)(=O)c3cccc4c(N(C)C)cccc34)C2=O)CC1 (stereo not drawn) | 9 |  |
| COc1ccccc1N1CCN(CCCCN2C(=O)N3CCCC3(CCNCCCCCNS(=O)(=O)c3cccc4c(N(C)C)cccc34)C2=O)CC1 (stereo not drawn) | 7 |  |

Continued by falling Ki [1], values first:

| Ki [1] [nM] | SMILES | also measured |
| --- | --- | --- |
| 350 | CN(C)S(=O)(=O)c1cccc2c(N3CCN(CCCCN4C(=O)C5CCCN5C4=O)CC3)cccc12 (stereo not drawn) |  |
| 98 | CN(C)S(=O)(=O)c1ccc2c(N3CCN(CCCCN4C(=O)C5CCCN5C4=O)CC3)cccc2c1 (stereo not drawn) |  |
| 11 | COc1ccccc1N1CCN(CCCCN2C(=O)N3CCCC3(CCCCNS(=O)(=O)c3cccc4c(N(C)C)cccc34)C2=O)CC1 (stereo not drawn) |  |
| 5.5 | COc1ccccc1N1CCN(CCCCN2C(=O)C3CCCN3C2=O)CC1 (stereo not drawn) |  |
| 2.4 | O=C1C2CCCN2C(=O)N1CCCCN1CCN(c2cccc3ccccc23)CC1 (stereo not drawn) |  |
| 2 | CN(C)c1cccc2c(S(=O)(=O)NCCCCC34CCCN3C(=O)N(CCCCN3CCN(c5cccc6ccccc56)CC3)C4=O)cccc12 (stereo not drawn) | Activity [2]: > 80%; Ki [3]: 38 nM; Activity [4]: > 80%; Activity [5]: inactive; Activity [6]: > 80%; Activity [7]: inactive |

— ChEMBL document CHEMBL1781962, “Development of Fluorescent Ligands for the Human 5-HT1A Receptor” (ACS Med Chem Lett, 2010)
